FID counter – counter-screen for HCV NS3 helicase inhibitors: DNA intercalator displacement. inhibition, % at 7.9 µM. DNA fluorescent intercalator displacement, fluorescence. 0.17% of 290,000 active. AID 1845; in the data active = inhibition above about 37%;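 also: 0% = vehicle and 100% = reference compound; higher means more ethidium bromide displaced from hairpin DNA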
SR-BI DiI-HDL act – enhances SR-BI lipid uptake from DiI-HDL; CHO ldlA[mSR-BI] cells, DiI-HDL uptake fluorescence, 3 h; 100 = double the neutral-control signal; activation, % at 12.5 µM; AID 504775; 0.096% of 320,000 active;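 active = mean replicate activation of at least 60% and every replicate at or above 60%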;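 also: 0% = median plate neutral-control signal and 100% = twice that signal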
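Material – SR-BI-overexpressing, LDLR-lacking CHO cells · Medium – BSA-supplemented, HEPES-buffered Ham's F12, pH 7.4 · Doses – single concentration · Times – compound with DiI-HDL co-incubation, 3 h at 37 °C · Measured by – bottom-read fluorescence, 550/595 nm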
SR-BI HDL uptake – mouse SR-BI HDL lipid transfer inhibition. ldlA[mSR-BI] CHO cells, DiI-HDL uptake fluorescence, 3 h. inhibition, % at 12.5 µM. 0.96% of 320,000 active;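 active = mean replicate inhibition of at least 70% and a set share of replicates each scoring 70 or more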;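 also: 0% = median of neutral control wells and 100% = median of positive control wells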
TMEM16A inh – blocks the mouse calcium-activated chloride channel TMEM16A | 1.2% of 310,000 active | normalized B-score (activity score, 25-100; higher = stronger inhibition) at 10 µM | AID 588511 | HEK293 TMEM16A/YFP iodide influx fluorescence, ionomycin | Q8BHY3;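 active = ratio plate-corrected score three or more library SD toward inhibition, starting fluorescence score within five deviations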;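 also: score derived from kinetic fluorescence span divided by baseline fluorescence per well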
Target sequence (Q8BHY3 whole entry, looked up): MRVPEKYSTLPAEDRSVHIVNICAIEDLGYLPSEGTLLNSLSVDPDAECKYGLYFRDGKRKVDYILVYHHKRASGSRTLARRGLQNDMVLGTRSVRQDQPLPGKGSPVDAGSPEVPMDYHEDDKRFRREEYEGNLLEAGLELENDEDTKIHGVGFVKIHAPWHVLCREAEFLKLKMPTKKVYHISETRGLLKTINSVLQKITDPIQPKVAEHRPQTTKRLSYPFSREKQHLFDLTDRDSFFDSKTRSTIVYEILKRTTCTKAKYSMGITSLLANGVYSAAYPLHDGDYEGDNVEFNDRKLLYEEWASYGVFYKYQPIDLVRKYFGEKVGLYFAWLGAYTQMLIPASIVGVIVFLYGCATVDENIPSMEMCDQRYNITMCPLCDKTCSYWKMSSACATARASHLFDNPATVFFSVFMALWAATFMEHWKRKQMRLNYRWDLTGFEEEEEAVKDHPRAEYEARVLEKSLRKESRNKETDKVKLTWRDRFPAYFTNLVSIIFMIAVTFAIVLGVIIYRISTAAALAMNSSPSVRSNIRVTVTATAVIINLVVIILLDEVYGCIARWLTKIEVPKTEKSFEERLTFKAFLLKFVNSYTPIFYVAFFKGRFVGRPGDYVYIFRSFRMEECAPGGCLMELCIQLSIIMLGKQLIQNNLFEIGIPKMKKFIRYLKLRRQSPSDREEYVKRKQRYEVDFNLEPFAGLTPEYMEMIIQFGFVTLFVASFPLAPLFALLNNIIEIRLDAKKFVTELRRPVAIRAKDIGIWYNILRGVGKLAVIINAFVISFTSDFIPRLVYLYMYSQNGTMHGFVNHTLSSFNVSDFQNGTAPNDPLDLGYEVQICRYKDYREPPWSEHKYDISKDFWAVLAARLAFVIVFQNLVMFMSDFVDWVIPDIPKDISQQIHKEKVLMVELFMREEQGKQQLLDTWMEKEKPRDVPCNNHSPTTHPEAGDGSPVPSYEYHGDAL
Kir21 inh – blocks the mouse Kir2.1 inward-rectifier potassium channel; P35561; HEK293-Kir2.1, FluxOR thallium flux fluorescence; hits give low values; AID 1672; B-score at 10 µM; 0.85% of 310,000 active;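 active = fluorescence ratio B-score at or below minus 3 SD of library scores, with starting-brightness B-score within 2 SD, cut at about -4.2 in these data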;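 also: channel flux triggered by added potassium and thallium sulfate stimulus; B-score of peak minus minimum fluorescence over baseline after thallium stimulus; more negative B-score means stronger Kir2.1 block with less thallium influx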
TMEM16A act – activators or potentiators of mouse TMEM16A chloride channel. Q8BHY3. HEK293 TMEM16A/YFP-H148Q/I152L, iodide quench fluorescence; hits give low values. B-score at 10 µM. 0.3% of 340,000 active;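 active = fluorescence-ratio B-score plate-corrected deviation score at least 3 library SD below zero, with starting fluorescence score within 5 deviations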;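 also: channel opened by trigger with iodide after compound preincubation; score built on the fluorescence ratio of max minus min over baseline; more negative score means more quench and so TMEM16A activation or potentiation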
Active calls of the source: *. Compounds with a hit are over-represented: about 3% of the library has one in this group of screens.

What do the screens show for `CCOC(=O)c1cnc2c(C)cc(Cl)cc2c1NCCCN1CCOCC1`?
FID counter: 46*; SR-BI DiI-HDL act: -1; SR-BI HDL uptake: 1; TMEM16A inh: inactive; Kir21 inh: 1.1; TMEM16A act: inactive

Results for COC(=O)c1ccccc1NC(=O)C1CCN(C(=O)Cc2ccccc2)CC1 ?
FID counter: -46; SR-BI HDL uptake: 49; TMEM16A inh: inactive; Kir21 inh: 0.1; TMEM16A act: inactive

What do the screens show for `Cc1[nH]c(=O)[nH]c(=O)c1S(=O)(=O)N1CCCc2ccccc21`?
FID counter: -10; SR-BI DiI-HDL act: 26; SR-BI HDL uptake: -26; TMEM16A inh: inactive; Kir21 inh: 1.5; TMEM16A act: inactive

How did CN(C)CCCNC1=CC(=O)OC12CCCCC2 do in these assays?
FID counter: 1; SR-BI DiI-HDL act: -3; SR-BI HDL uptake: 3; TMEM16A inh: inactive; Kir21 inh: 0.2; TMEM16A act: inactive

What do the screens show for `CCOc1ccc2nc3cc(NCc4ccc(OC)cc4)ccc3c(N)c2c1`?
FID counter: 7; SR-BI DiI-HDL act: -36; SR-BI HDL uptake: 36; TMEM16A inh: inactive; Kir21 inh: -2.4; TMEM16A act: -6.9*

Results for Cc1ccc(CNS(=O)(=O)c2cc3c(cc2C)NC(=O)CO3)cc1 ?
FID counter: -7; SR-BI DiI-HDL act: 11; SR-BI HDL uptake: -11; TMEM16A inh: inactive; Kir21 inh: 0.9; TMEM16A act: inactive

How did COc1cc2c(cc1OC)CN(C(=O)COc1ccccc1C#N)CC2 do in these assays?
FID counter: -25; SR-BI DiI-HDL act: -15; SR-BI HDL uptake: 15; TMEM16A inh: inactive; Kir21 inh: -1.2; TMEM16A act: inactive

What do the screens show for `COc1ccc(-c2cc(N)n(S(=O)(=O)c3c(F)c(F)c(F)c(F)c3F)n2)cc1OC`?
FID counter: -27; SR-BI DiI-HDL act: -13; SR-BI HDL uptake: 13; TMEM16A inh: 100*; Kir21 inh: -3.3; TMEM16A act: inactive

How did O=[N+]([O-])c1cccc(S(=O)(=O)Nc2nc3ccccc3nc2Nc2cccc(S(=O)(=O)N3CCCCC3)c2)c1 do in these assays?
FID counter: -11; SR-BI DiI-HDL act: -76; SR-BI HDL uptake: 76*; Kir21 inh: 2.7; TMEM16A act: -5.3*

How did COc1ccc(N=Cc2c(O)n(-c3ccc(OC)cc3)c(=O)c3ccccc23)cc1 do in these assays?
FID counter: -2; SR-BI DiI-HDL act: -41; SR-BI HDL uptake: 41; TMEM16A inh: inactive; Kir21 inh: 0.1; TMEM16A act: inactive

Results for CN1CCC(Oc2ccccc2Sc2ccc(C(F)(F)F)cc2)CC1 ?
FID counter: 27; SR-BI DiI-HDL act: 20; SR-BI HDL uptake: -20; TMEM16A inh: inactive; Kir21 inh: -11*; TMEM16A act: inactive

What do the screens show for `O=C(NCc1ccccn1)c1coc(=O)c(Br)c1`?
FID counter: 1; SR-BI DiI-HDL act: 10; SR-BI HDL uptake: -10; TMEM16A inh: 100*; Kir21 inh: 0.09; TMEM16A act: inactive

What do the screens show for `CCN(Cc1ccc(OC)c(COC)c1)CC1CCCN(CCc2cccc(OC)c2)C1` (stereo unspecified)?
FID counter: 26; SR-BI DiI-HDL act: 13; SR-BI HDL uptake: -13; TMEM16A inh: inactive; Kir21 inh: -4.2; TMEM16A act: inactive

What do the screens show for `Cc1cc(C)c(NC(=O)CSc2nc3ccc(N4C(=O)c5ccccc5C4=O)cc3s2)c(C)c1`?
FID counter: -2; SR-BI DiI-HDL act: -74; SR-BI HDL uptake: 74*; TMEM16A inh: inactive; Kir21 inh: -0.95; TMEM16A act: inactive

What do the screens show for `Nc1nc(-c2ccccc2)c(N=Nc2ccc(Cl)cc2)s1`?
FID counter: 9; SR-BI DiI-HDL act: -86; SR-BI HDL uptake: 86*; TMEM16A inh: inactive; Kir21 inh: -0.85; TMEM16A act: inactive

Results for NC(=O)N/N=C/c1sc(=O)n(-c2ccccc2)c1Cl ?
FID counter: -2; SR-BI DiI-HDL act: 3; SR-BI HDL uptake: -3; TMEM16A inh: inactive; Kir21 inh: -0.83; TMEM16A act: inactive

How did CCOC(=O)/C=C/c1ccc2c(c1)S(=O)(=O)N(c1cccc(OC)c1)[C@H]2CC(=O)OCC do in these assays?
SR-BI DiI-HDL act: -83; SR-BI HDL uptake: 83*; TMEM16A inh: inactive; Kir21 inh: -0.95; TMEM16A act: inactive

Results for O=C(Cc1cn2ccsc2n1)NCCc1ccc(F)cc1 ?
FID counter: -6; SR-BI DiI-HDL act: -6; SR-BI HDL uptake: 6; TMEM16A inh: inactive; Kir21 inh: 0.74; TMEM16A act: -49*

How did CCOc1ccc(N=C2SC(C(=O)Nc3ccccc3C#N)C(N)=C2C(=O)Nc2ccc(Cl)cc2)cc1 (stereo unspecified) do in these assays?
FID counter: 2; SR-BI DiI-HDL act: -18; SR-BI HDL uptake: 18; TMEM16A inh: inactive; Kir21 inh: -0.49; TMEM16A act: inactive

Results for CC(C)N1CCC(N2CCN(Cc3ccc(-c4ccccc4Cl)o3)CC2CCO)CC1 (stereo unspecified) ?
FID counter: 53*; SR-BI DiI-HDL act: 45; SR-BI HDL uptake: -45; TMEM16A inh: inactive; Kir21 inh: 0.22; TMEM16A act: inactive

What do the screens show for `O=C(O)c1cccc(Nc2ccnc(Nc3cccc(C(=O)O)c3)n2)c1`?
FID counter: 0; SR-BI DiI-HDL act: -7; SR-BI HDL uptake: 7; TMEM16A inh: inactive; Kir21 inh: -0.65; TMEM16A act: inactive

How did O=C(Nc1ccc(Cl)cc1)c1cc(Br)ccc1OCC(=O)N1CCOCC1 do in these assays?
FID counter: -11; SR-BI DiI-HDL act: -82; SR-BI HDL uptake: 82*; TMEM16A inh: inactive; Kir21 inh: -0.04; TMEM16A act: inactive

What do the screens show for `O=C(CN1CCOCC1)Nc1ccccc1Sc1ccc(Cl)cc1`?
FID counter: -33; SR-BI DiI-HDL act: 10; SR-BI HDL uptake: -10; TMEM16A inh: inactive; Kir21 inh: -5.2*; TMEM16A act: inactive

How did CC1(c2ccc(OC(F)F)cc2)NC(=O)N(CC(=O)Nc2ccc(OC(F)F)cc2)C1=O (stereo unspecified) do in these assays?
FID counter: -2; TMEM16A inh: inactive; Kir21 inh: -1.2; TMEM16A act: -14*

What do the screens show for `Cc1ccc(NC(=O)CN(C)C(=O)C2CCC2)cc1`?
SR-BI DiI-HDL act: 11; SR-BI HDL uptake: -11; TMEM16A act: inactive

What do the screens show for `CC(C)Cn1c(N)c(C(=O)COC(=O)c2cc(-c3ccccc3)nc3ccccc23)c(=O)n(C)c1=O`?
FID counter: -2; SR-BI DiI-HDL act: -69; SR-BI HDL uptake: 69; TMEM16A inh: inactive; Kir21 inh: 0.01; TMEM16A act: inactive

What do the screens show for `CNS(=O)(=O)c1cccc(C(=O)OCC(=O)N2CC(C)OC(C)C2)c1` (stereo unspecified)?
FID counter: -6; SR-BI DiI-HDL act: 8; SR-BI HDL uptake: -8; TMEM16A inh: inactive; Kir21 inh: -1.2; TMEM16A act: inactive

What do the screens show for `CCOC(=O)c1c(CSc2ccccc2)n(C)c2ccc(O)c(CN3CCN(C)CC3)c12`?
FID counter: 11; TMEM16A inh: inactive; Kir21 inh: -4.9*; TMEM16A act: inactive
